High-throughput results deposited in PubChem BioAssay by several laboratories.
CHOP inh: inhibitors of CHOP induction in ER stress response | inhibition, % at 10 µM | AID 2732 | CHO-K1 CHOP-promoter luciferase, tunicamycin-induced, 15-18 h | hit rate 3.8% among 220,000;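 active = compounds that reduced the stress-induced luciferase reporter signal by more than about 70% of percent inhibition, limit read from the data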;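 also: 0% = tunicamycin plus vehicle and 100% = wells without tunicamycin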
Dynein transport: dynein cargo transport inhibition; 3617.4 mouse cells, GR-EGFP nuclear translocation imaging; test concentration mostly 20 µM; stimulated with dexamethasone, 1 µM; hits give low values; z-score, hits read low; hit rate 0.47% among 220,000;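 active = plate z-score of nuclear minus cytoplasmic receptor signal below a set negative limit, without overly bright fluorescence or cell loss, cut at about -3.5 in these data, passing the limit was not always enough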;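 also: z-score of nuclear minus cytoplasmic ring GR-EGFP intensity difference per well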
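Buffer or medium: tet-free, stripped-serum medium; Also added: dexamethasone, 1.0 µM final; Technique: high-content fluorescence imaging after fixation; Times: 48 h induction, 1 h compound, 30 min dex at 37 °C; Read-out: per-cell GR-EGFP intensity, nucleus versus surrounding cytoplasmic ring, well-averaged.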
b-catenin transl: modulators of beta-catenin nuclear translocation; hit rate 0.3% among 190,000; nuclear translocation activity, % at 5 µM; HeLa beta-catenin nuclear translocation, immunofluorescence imaging;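 active = nuclear translocation activity above 50% at 5 µM, with a well cell count of 50 or more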;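 also: per-cell ratio of nuclear to cytoplasmic median beta-catenin stain intensity; plate controls were DMSO negative control for no effect and GSK-3 inhibitor IX positive control for full effect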
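System: HeLa cells, endogenous beta-catenin; compound dosing: 5 µM primary single dose, 0.1% DMSO, 0.02–20 µM confirmation series; incubation: 24 h compound exposure at 37°C, 5% CO2; signal: beta-catenin immunofluorescence imaging with DAPI; evaluation: % activation, nuclear-to-cytoplasmic median beta-catenin signal ratio per cell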
Autophagy HCS: autophagy modulation, high-content screen; MEF GFP-LC3 puncta imaging; test concentration mostly 10 µM; hit rate 0.98% among 190,000; calls only at 10 µM (by protocol); AID 463193;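 active = percentage of spot-positive cells more than 3 SD above its plate mean, without a fluorescence outlier flag or 80% toxicity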;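 also: spot-positive cell cutoff set from DMSO-treated cells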
MT stabilizer: microtubule stabilizers in HeLa cells. % tubulin-high responders, % at 10 µM. HeLa tubulin immunostaining HCS, 24 h; share of cells brighter than vehicle mean+2SD. hit rate 0.83% among 200,000. AID 2205;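 active = plate Z-score above 3 for both tubulin-high and condensed-nucleus cell shares, with cell loss under 80%, at 10 µM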;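 also: anti alpha tubulin signal scored within the nucleus-defined area of each cell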
L major viab: Leishmania major promastigote growth inhibition; Leishmania major promastigotes, resazurin fluorescence viability; inhibition, % at 10 µM; hit rate 9% among 200,000; AID 1063; in the data active = inhibition above about 50%;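 also: promastigotes grown with compound for 44 hours at 28 °C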
* hit, by the source's call. Only some compounds are listed: those with a hit (about 12% of all), similar ones and a draw of the others.

O=C1c2ccccc2C2=Nc3ccccc3SC(c3cccc(F)c3)C12 (centres undefined) was read as CHOP inh 74.4*, Dynein transport -0.0841, b-catenin transl -0.2, Autophagy HCS inactive, MT stabilizer 15.9 and L major viab 88.8*.
`Cc1ccc(NC(=O)CSC(N)=O)cc1Cl` gave CHOP inh 27.9, Dynein transport -0.0847, b-catenin transl -1.4, Autophagy HCS inactive, MT stabilizer 1.4 and L major viab -1.9.
For Cc1ccc(C(=O)NCC(=O)NCC(=O)OCC(=O)c2ccc(Br)cc2)cc1 the results were CHOP inh 9.2, Dynein transport -0.0472, b-catenin transl -2.4, Autophagy HCS inactive, MT stabilizer 3.7 and L major viab 35.1.
O=C(/C=C/c1cccc([N+](=O)[O-])c1)NC(=S)Nc1cccc(NC(=O)c2ccccc2Cl)c1 was read as CHOP inh 26.3, Dynein transport -0.616, b-catenin transl 0.6, Autophagy HCS inactive, MT stabilizer 7.3 and L major viab 3.3.
Cc1nc2ccccn2c1/C(O)=C1\C(=O)C(=O)N(CCCn2ccnc2)C1c1ccncc1 (centres undefined) was read as CHOP inh -6.9, Dynein transport -0.0624, b-catenin transl 2.4, Autophagy HCS inactive, MT stabilizer 1.5 and L major viab -7.8.
COCCC1CCCCN1C(=O)c1cccc(OC2CCN(C3CCCC3)CC2)c1 (centres undefined) was read as CHOP inh 10.7, Dynein transport -0.345, b-catenin transl -0.5, Autophagy HCS inactive, MT stabilizer 5.3 and L major viab 9.6.
COc1cc(/C=C(\C#N)C(=O)Nc2cccc3ncccc23)ccc1O was read as CHOP inh -1.9, Dynein transport 1.17, b-catenin transl 2.1, Autophagy HCS inactive, MT stabilizer 2.1 and L major viab 99.8*.
For COc1ccccc1NC(=O)c1nnn(CC(=O)Nc2ccccc2)c1N the results were CHOP inh 10.8, Dynein transport 3.05, b-catenin transl 1.2, Autophagy HCS inactive, MT stabilizer 3.6 and L major viab -6.5.
`CCSC1=C(C#N)C(c2ccc(Cl)cc2)C2=C(CCCC2=O)N1` (centres undefined) gave CHOP inh 64.2, Dynein transport -0.685, b-catenin transl 1.0, Autophagy HCS inactive, MT stabilizer 2.7 and L major viab 94.5*.
`Cc1cccc(OCCOCCN2CCNCC2)c1C` gave CHOP inh 19.6, Dynein transport 2.37, b-catenin transl 5.3, Autophagy HCS inactive, MT stabilizer 4.3 and L major viab 8.4.
`Cc1ccc(Nc2nnc(SCC(=O)NCCN3C(=O)CSC3=O)s2)cc1` gave CHOP inh -7.5, Dynein transport -0.0377, b-catenin transl 1.3, Autophagy HCS inactive, MT stabilizer 1.5 and L major viab -2.5.
For COc1cccc(N2C(=O)CC(NNC(=O)c3cccs3)C2=O)c1 (centres undefined) the results were CHOP inh 12.9, Dynein transport 0.0632, b-catenin transl 1.5, Autophagy HCS inactive, MT stabilizer 2.6 and L major viab 62.7*.
`O=C1CN(c2nc(-c3ccccc3)c3cc(Cl)ccc3n2)c2ccccc2N1` gave CHOP inh 73.9*, Dynein transport 5.41, b-catenin transl 0.3, Autophagy HCS active, MT stabilizer 1.9 and L major viab -1.4.
For CCCCC(=O)Nc1ccc(C(=O)Nc2ccc(S(=O)(=O)Nc3nccc(C)n3)cc2)cc1 the results were CHOP inh 8.1, Dynein transport 3.52, b-catenin transl 0.7, Autophagy HCS inactive, MT stabilizer 4.7 and L major viab 78.2*.
`O=C(CSc1nc2c(sc3ccccc32)c(=O)n1CCCN1CCCC1)NCc1ccccc1` gave CHOP inh 29.2, Dynein transport -0.148, b-catenin transl -4.2, Autophagy HCS inactive, MT stabilizer 2.5 and L major viab 99.0*.
`CCOc1cc2c(cc1OCC)C(c1ccc(OC)cc1)N(c1ccccc1)C(=O)C2` (centres undefined) gave CHOP inh 20.4, Dynein transport -0.254, b-catenin transl 0.2, Autophagy HCS inactive, MT stabilizer 3.9 and L major viab 9.5.
Screening CC(OC(=O)c1nsc(Cl)c1Cl)C(=O)NC(C)(C)C (centres undefined) returned CHOP inh 14.9, Dynein transport 0.507, b-catenin transl -3.9, Autophagy HCS inactive, MT stabilizer 4.4 and L major viab -4.5.
Screening CCN(CC)CCN(Cc1cc2ccc(C)cc2[nH]c1=O)C(=O)Nc1ccc(Cl)cc1 returned CHOP inh 14.9, Dynein transport -0.41, b-catenin transl -0.3, Autophagy HCS inactive, MT stabilizer 3.9 and L major viab 63.3*.
`O=[N+]([O-])c1ccccc1CNC(Cc1ccccc1)c1ccccc1` (centres undefined) gave CHOP inh 80.5*, Dynein transport 0.369, Autophagy HCS inactive, MT stabilizer 2.6 and L major viab 90.4*.
`CN(C)S(=O)(=O)c1cccc(NC(=S)N/N=C/c2cccc(O)c2)c1` gave CHOP inh 9.9, Dynein transport -0.00771, b-catenin transl 0.2, Autophagy HCS inactive, MT stabilizer 1.7 and L major viab -1.9.
Cc1cccc(-n2c(-c3cccc([N+](=O)[O-])c3)nc3nc4ccccc4nc32)c1 was read as CHOP inh 66.3, Dynein transport 0.111, b-catenin transl -0.7, Autophagy HCS inactive, MT stabilizer 4.4 and L major viab -5.4.
For Cc1cc(OCC(=O)N2CCOCC2)ccc1NC(=O)C1CCCCC1 the results were CHOP inh -17.8, Dynein transport 0.842, b-catenin transl -3.2, Autophagy HCS inactive, MT stabilizer 2.3 and L major viab 19.7.
For O=C1N/C(=C\c2ccc(O)cc2)C(O)=C1C=NCc1ccccc1 the results were CHOP inh 39.1, Dynein transport -0.984, b-catenin transl 0.5, Autophagy HCS inactive, MT stabilizer 5.5 and L major viab -0.4.
Screening O=C(Nc1cccc(-c2cn3cccnc3n2)c1)c1ccc(Br)o1 returned CHOP inh 28.1, Dynein transport 0.117, b-catenin transl 0.4, Autophagy HCS inactive, MT stabilizer 6.2 and L major viab 100.3*.
Screening COc1ccc2[nH]c(C)c(CCNC(=S)Nc3ccccc3C)c2c1 returned CHOP inh 8.4, Dynein transport -0.882, b-catenin transl -3.3, Autophagy HCS inactive, MT stabilizer 2.4 and L major viab 8.2.
For COc1ccc(-c2[nH]n(-c3ccc([N+](=O)[O-])cc3)c(=O)c2C=NCc2ccncc2)cc1 the results were CHOP inh 84.8*, Dynein transport 0.458, b-catenin transl 3.0, Autophagy HCS inactive, MT stabilizer 1.3 and L major viab 98.6*.
CCCCCCNC(=O)N[C@H](C(=O)NCCC[C@H]1CN2C(=NC[C@H]2C)N1CCC(c1ccccc1)c1ccccc1)C(C)O (some centres undefined) was read as CHOP inh -48.3, Dynein transport -1.11 and b-catenin transl 0.6.
`C=CCOC(=O)C1=C(C)NC(SCC(=O)N(CC)CC)=C(C#N)C1c1ccco1` (centres undefined) gave Dynein transport 0.0191, b-catenin transl -2.0, Autophagy HCS inactive, MT stabilizer 2.3 and L major viab 81.2*.
`COc1ccccc1NS(=O)(=O)c1cccc(NC(=O)Cc2cccs2)c1` gave CHOP inh -29.1, Dynein transport -0.271, b-catenin transl -0.7, Autophagy HCS inactive, MT stabilizer 1.1 and L major viab 98.0*.
